Measurements pooled from the literature.
Lines come from different studies, so protocols differ.
Melanocortin receptor 5: Melanocortin receptor 5 (Mus musculus, UniProt P41149)
gyrB: DNA gyrase subunit B (gyrB, Escherichia coli, UniProt P0AES6)
GRM4: Metabotropic glutamate receptor 4 (GRM4, Homo sapiens, UniProt Q14833)
CA9: Carbonic anhydrase 9 (CA9, Homo sapiens, UniProt Q16790)
Adora1: Adenosine receptor A1 (Adora1, Rattus norvegicus, UniProt P25099)
PKN1: Serine/threonine-protein kinase N1 (PKN1, Homo sapiens, UniProt Q16512)

With CSCC[C@H](NC(=O)[C@@H](NC(=O)[C@@H](N)Cc1ccc(O)cc1)C(C)C)C(=O)NCC(=O)N[C@@H](Cc1c[nH]cn1)C(=O)N[C@@H](Cc1ccccc1)C(=O)N[C@@H](CCCNC(=N)N)C(=O)N[C@@H](Cc1c[nH]c2ccccc12)C(=O)N[C@@H](CC(=O)O)C(=O)N[C@@H](CCCNC(=N)N)C(=O)O the EC50 was 0.062 µM (Melanocortin receptor 5; reporter gene; agonist).
For CNc1cccc2cc(C(=O)Nc3ccc(CC(=O)O)cc3)c(=O)[nH]c12, the Kd was 0.0047 µM (gyrB; binding; ITC).
The EC50 of O=C(Nc1ccc(N2C(=O)c3ccccc3C2=O)c(Cl)c1)c1ncccc1O is reported as 0.13 µM (GRM4; calcium signal; agonist).
The IC50 of Cn1cc(-c2ccc(N3CCN(C(=O)c4ccc(S(N)(=O)=O)c(Br)c4)CC3)c3cc[nH]c23)nn1 is reported as 0.0129 µM (CA9; enzyme activity; inhibitor).
CCCCCC(C)N1CCCn2c1nc1c2c(=O)n(C)c(=O)n1C (centres unmarked) has a Ki of greater than 25 µM (Adora1; ligand displacement; radioligand; cell membranes).
With N=C(N)NCCC[C@H](N)C(=O)N[C@@H](Cc1ccccc1)C(=O)NCC(=O)O the EC50 was greater than 100 µM (Melanocortin receptor 5; reporter gene; agonist).
CCCC(C)N1CCCn2c1nc1c2c(=O)n(C)c(=O)n1C (centres unmarked) has a Ki of greater than 25 µM (Adora1; ligand displacement; radioligand; cell membranes).
CSCC[C@H](NC(=O)[C@@H](NC(=O)[C@@H](N)Cc1ccc(O)cc1)C(C)C)C(=O)NCC(=O)N[C@@H](Cc1c[nH]cn1)C(=O)N[C@@H](Cc1ccccc1)C(=O)N[C@@H](CCCNC(=N)N)C(=O)N[C@@H](Cc1c[nH]c2ccccc12)C(=O)N[C@@H](CC(=O)O)C(=O)N[C@@H](CCCNC(=N)N)C(=O)N[C@@H](Cc1ccccc1)C(=O)O gave an EC50 of 0.13 µM (Melanocortin receptor 5; reporter gene; agonist).
For O=S(=O)(NCCNC/C=C/c1ccc(Br)cc1)c1cccc2cnccc12, the IC50 was 0.155 µM (PKN1; enzyme activity; inhibitor).
CCCN1CCN(c2ccc(-c3cncc(Cl)c3N3CCC4(CCNC4=O)CC3)cc2)CC1 gave a Kd of 23.3 µM (NUAK family SNF1-like kinase 2 (NUAK2, Homo sapiens, UniProt Q9H093); cell-free assay; lysate).
With CSCC[C@H](N)C(=O)NCC(=O)N[C@@H](Cc1c[nH]cn1)C(=O)N[C@@H](Cc1ccccc1)C(=O)N[C@@H](CCCNC(=N)N)C(=O)N[C@@H](Cc1c[nH]c2ccccc12)C(=O)N[C@@H](CC(=O)O)C(=O)N[C@@H](CCCNC(=N)N)C(=O)N[C@@H](Cc1ccccc1)C(=O)NCC(=O)O the EC50 was 0.094 µM (Melanocortin receptor 5; reporter gene; agonist).
CC(C)CC(C)N1CCCn2c1nc1c2c(=O)n(C)c(=O)n1C (centres unmarked) gave a Ki of greater than 25 µM (Adora1; ligand displacement; radioligand; cell membranes).
NS(=O)(=O)c1cccc(NC(=O)CCN2CCC(c3cccc4[nH]ccc34)CC2)c1 gave an IC50 of 11 µM (CA9; enzyme activity; inhibitor).
CCCCNc1ncc2c(-c3ccc(CN4CCN(C)CC4)cc3)cn([C@H]3CC[C@H](O)CC3)c2n1 gave an IC50 of 0.053 µM (PKN1; enzyme activity; inhibitor).
For Cc1cc(C)cc(C(=O)N2CCCC(C(=O)N(C)C(C)c3ccc(S(N)(=O)=O)cc3)C2)c1 (centres unmarked), the IC50 was 0.06 µM (CA9; enzyme activity; inhibitor).
For N=C(N)NCCC[C@H](NC(=O)[C@H](CC(=O)O)NC(=O)[C@H](Cc1c[nH]c2ccccc12)NC(=O)[C@H](CCCNC(=N)N)NC(=O)[C@H](Cc1ccccc1)NC(=O)[C@@H](N)Cc1c[nH]cn1)C(=O)N[C@@H](Cc1ccccc1)C(=O)O, the EC50 was 1.87 µM (Melanocortin receptor 5; reporter gene; agonist).
With CNc1cccc2cc(C(=O)NCc3cccc(C(=O)O)c3)c(=O)[nH]c12 the Kd was 0.39 µM (gyrB; binding; ITC).
For CN(c1ccccc1CNc1nc(Nc2ccc3c(c2)CC(=O)N3)ncc1C(F)(F)F)S(C)(=O)=O, the IC50 was 0.129 µM (PKN1; enzyme activity; inhibitor).
For NS(=O)(=O)c1cc(C(=O)Nc2ccc(NC(=O)CCN3CCCCC3)cc2)ccc1Cl, the IC50 was 0.16 µM (CA9; enzyme activity; inhibitor).
With Cc1cccnc1C(=O)Nc1ccc(N2C(=O)c3ccccc3C2=O)c(Cl)c1 the EC50 was greater than 10 µM (GRM4; calcium signal; agonist).
N=C(N)NCCC[C@H](NC(=O)[C@H](CC(=O)O)NC(=O)[C@H](Cc1c[nH]c2ccccc12)NC(=O)[C@@H](N)CCCNC(=N)N)C(=O)N[C@@H](Cc1ccccc1)C(=O)NCC(=O)O gave an EC50 of greater than 100 µM (Melanocortin receptor 5; reporter gene; agonist).
Cc1cnc(-c2ccc(-c3ccc(NC(=O)Nc4c(F)cc(F)cc4F)cc3F)c3c2C(=O)NC3)[nH]1 has a Kd of 0.018 µM (Tyrosine-protein kinase HCK (HCK, Homo sapiens, UniProt P08631); binding; competition with immobilised ligand).
O=C(O)c1cccc(NC(=O)c2cc3ccccc3[nH]c2=O)c1 gave a Kd of 7 µM (gyrB; binding; ITC).
CC(NC(=O)C(C)N1CCN(C(=O)c2cccc(O)c2)CC1)c1ccc(S(N)(=O)=O)cc1 (centres unmarked) gave an IC50 of 0.75 µM (CA9; enzyme activity; inhibitor).
CNc1cccc2cc(C(=O)NCCc3ccc(C(=O)O)cc3)c(=O)[nH]c12 has a Kd of 0.023 µM (gyrB; binding; ITC).
For CCC(C)N1CCCn2c1nc1c2c(=O)n(C)c(=O)n1C (centres unmarked), the Ki was no less than 25 µM (Adora1; ligand displacement; radioligand; cell membranes).
N=C(N)NCCC[C@H](NC(=O)[C@H](CC(=O)O)NC(=O)[C@H](Cc1c[nH]c2ccccc12)NC(=O)[C@H](CCCNC(=N)N)NC(=O)[C@H](Cc1ccccc1)NC(=O)[C@@H](N)Cc1c[nH]cn1)C(=O)N[C@@H](Cc1ccccc1)C(=O)NCC(=O)O has an EC50 of 0.76 µM (Melanocortin receptor 5; reporter gene; agonist).
CC(C)CCCC(C)N1CCCn2c1nc1c2c(=O)n(C)c(=O)n1C (centres unmarked) has a Ki of 7.69 µM (Adora1; ligand displacement; radioligand; cell membranes).
For NS(=O)(=O)c1ccc(NC(=O)NCc2cccc(NC(=O)C3CC3)c2)cc1, the IC50 was 0.055 µM (CA9; enzyme activity; inhibitor).
Cc1ccc(C)c(OCCCC(C)(C)C(=O)O)c1 gave an EC50 of 111 µM (Peroxisome proliferator-activated receptor alpha (Ppara, Mus musculus, UniProt P23204); reporter gene; agonist; luciferase).
With CSCC[C@H](NC(=O)[C@@H](N)Cc1ccc(O)cc1)C(=O)N[C@@H](Cc1c[nH]cn1)C(=O)N[C@@H](Cc1ccccc1)C(=O)N[C@@H](CCCNC(=N)N)C(=O)N[C@@H](Cc1c[nH]c2ccccc12)C(=O)N[C@@H](Cc1ccccc1)C(=O)O the EC50 was 1.1 µM (Melanocortin receptor 5; reporter gene; agonist).
NS(=O)(=O)c1ccc(NC(=O)COC(=O)c2ccccc2Nc2cccc(C(F)(F)F)c2)cc1 has an IC50 of 0.087 µM (CA9; enzyme activity; inhibitor).
C=CCN1CCCn2c1nc1c2c(=O)n(C)c(=O)n1C gave a Ki of 4.4 µM (Adora1; ligand displacement; radioligand; cell membranes).
NS(=O)(=O)c1ccc(NC(=S)N2CCN(C(=O)c3ccco3)CC2)cc1 gave an IC50 of 0.0372 µM (CA9; enzyme activity; inhibitor).
O=C(O)c1ccc(NC(=O)c2cc3ccccc3[nH]c2=O)cc1 has a Kd of 0.73 µM (gyrB; binding; ITC).
